Article PMC5189983 (Biomaterials, 2016)

How the values were obtained:
2D2 CD4+ T cells = assay: DC/2D2 T cell co-culture, T cell proliferation; type: cell-based, mice; conditions: 48 hours co-culture, dye dilution
Procedure, shortened: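 Splenic CD11c+ DCs from female C57BL/6 mice were isolated by positive selection and plated at 100,000/well in RPMI 1640 with 10% FBS at 37°C and 5% CO2. They were stimulated with CpG (5 µg/mL) plus complex or free controls for 24 h. Splenic CD4+ T cells from 2D2 mice were isolated by negative selection and labelled with eFluor 670 dye. They were co-cultured with the DCs for 48 h, then stained with DAPI and anti-CD4, and dye dilution was read by flow cytometry.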

EAE = EAE mouse model of MS; type: in vivo, C57BL/6 female mice; conditions: 50 µg free GpG on days 5, 10, and 15

Substance	CD4+ T cell proliferation (2D2 CD4+ T cells)	therapeutic effect relative to untreated mice (EAE)
5’-TCCATGACGTTCCTGACGTT-3’ [CpG]	did not cause any proliferation	
5’-TGACTGTGAAGGTTAGAGATGA-3’ (DNA TGACTGTGAAGGTTAGAGATGA; chemistry not given here) [GpG]		no therapeutic effect
